Measured values as given in ChEMBL document CHEMBL1649367, “Anti-breast cancer activity of some novel 1,2-dihydropyridine, thiophene and thiazole derivatives” (Eur J Med Chem, 2011).

What was measured:
MCF7 [1] = experiment: Cytotoxicity against human MCF7 cells assessed as cell surviving fraction at 10 uM after 48 hrs by SRB assay; format: functional
How it was run: (§1)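 MCF7 cells were seeded at 10⁴ cells/well and allowed to attach for 24 h. Compounds in DMSO were added at 10, 25, 50 and 100 µM, in triplicate wells, for 48 h at 37 °C under 5% CO₂. Cells were fixed and stained 30 min with 0.4% SRB in 1% acetic acid, and dye was recovered in Tris-EDTA for absorbance. IC50 came from the surviving-fraction curve; values are means of three experiments ± SE.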

MCF7 [2] = experiment: Cytotoxicity against human MCF7 cells assessed as cell surviving fraction at 25 uM after 48 hrs by SRB assay; format: functional; how it was run: as §1
MCF7 [3] = experiment: Cytotoxicity against human MCF7 cells assessed as cell surviving fraction at 100 uM after 48 hrs by SRB assay; format: functional; how it was run: as §1
MCF7 [4] = experiment: Cytotoxicity against human MCF7 cells after 48 hrs by SRB assay; format: functional, cell-based; how it was run: as §1
MCF7 [5] = experiment: Cytotoxicity against human MCF7 cells assessed as cell surviving fraction at 50 uM after 48 hrs by SRB assay; format: functional; how it was run: as §1
[6] = Homo sapiens, MCF7, 48 h, read-out: IC50

| Structure (SMILES) | Activity (MCF7 [1]) | Activity (MCF7 [2]) | Activity (MCF7 [3]) | IC50 (MCF7 [4]; [6]) [µM] | Activity (MCF7 [5]) | IC50 (MCF7 [4]; mcf7) |
| --- | --- | --- | --- | --- | --- | --- |
| C/C(=N\NC(=O)CC#N)c1ccc(S(=O)(=O)N2CCCCC2)cc1 | 0.944 | 0.666 | 0.511 | 44.2 | 0.44 | – |
| CCOC(=O)c1c(-c2ccc(C)cc2)c(C#N)c(=O)n(/N=C(\C)c2ccc(S(=O)(=O)N3CCCCC3)cc2)c1N | 0.911 | 0.677 | 0.581 | 37.9 | 0.652 | – |
| CCOC(=O)c1c(-c2ccc(O)cc2)c(C#N)c(=O)n(/N=C(\C)c2ccc(S(=O)(=O)N3CCCCC3)cc2)c1N | 0.925 | 0.647 | 0.641 | 25.5 | 0.681 | – |
| CCOC(=O)c1c(-c2ccc(OC)cc2)c(C#N)c(=O)n(/N=C(\C)c2ccc(S(=O)(=O)N3CCCCC3)cc2)c1N | 0.972 | 0.657 | 0.375 | 51.2 | 0.452 | – |
| CCOC(=O)c1c(-c2ccc(O)c(OC)c2)c(C#N)c(=O)n(/N=C(\C)c2ccc(S(=O)(=O)N3CCCCC3)cc2)c1N | 0.921 | 0.694 | 0.478 | 38.7 | 0.621 | – |
| CCOC(=O)c1c(-c2ccc(N(C)C)cc2)c(C#N)c(=O)n(/N=C(\C)c2ccc(S(=O)(=O)N3CCCCC3)cc2)c1N | 0.861 | 0.745 | 0.407 | 34.4 | 0.557 | – |
| CCOC(=O)c1c(-c2ccc(Cl)cc2)c(C#N)c(=O)n(/N=C(\C)c2ccc(S(=O)(=O)N3CCCCC3)cc2)c1N | 0.818 | 0.723 | 0.553 | 20.6 | 0.622 | – |
| C/C(=N\n1c(N)cc(N)c(C#N)c1=O)c1ccc(S(=O)(=O)N2CCCCC2)cc1 | 0.371 | 0.298 | 0.394 | 36.4 | 0.416 | – |
| C/C(=N\n1c(O)cc(N)c(C#N)c1=O)c1ccc(S(=O)(=O)N2CCCCC2)cc1 | 0.748 | 0.54 | 0.437 | 74.6 | 0.433 | – |
| C/C(=N\NC(=O)c1sc(N)c(C#N)c1N)c1ccc(S(=O)(=O)N2CCCCC2)cc1 | 0.588 | 0.507 | 0.406 | 49.3 | 0.451 | – |
| CCOC(=O)c1c(N)sc(C(=O)N/N=C(\C)c2ccc(S(=O)(=O)N3CCCCC3)cc2)c1N | 1.925 | 0.947 | 0.841 | – | 0.981 | Not Active |
| C/C(=N\NC(=O)c1sc2c(c1N)CCC2)c1ccc(S(=O)(=O)N2CCCCC2)cc1 | 0.942 | 0.857 | 0.375 | 75.3 | 0.552 | – |
| C/C(=N\NC(=O)c1sc2c(c1N)CCCC2)c1ccc(S(=O)(=O)N2CCCCC2)cc1 | 0.971 | 0.994 | 0.558 | 87.8 | 0.621 | – |
| C/C(=N\NC(=O)c1sc(=S)n(-c2ccccc2)c1N)c1ccc(S(=O)(=O)N2CCCCC2)cc1 | 0.861 | 0.745 | 0.407 | 60.1 | 0.557 | – |
| COc1cccc2c1C(=O)c1c(O)c3c(c(O)c1C2=O)C[C@@](O)(C(=O)CO)C[C@@H]3O[C@H]1C[C@H](N)[C@H](O)[C@H](C)O1 [DOXORUBICIN] | 0.721 | – | 0.494 | 32 | 0.461 | – |
